Assay results reported in ChEMBL document CHEMBL5376028, “Discovery of dual-action phenolic 4-arylidene-isoquinolinones with antioxidant and α-glucosidase inhibition activities” (RSC Med Chem, 2024).
The source made the active and inactive calls. No cut-off for these calls is given here.

Key:
[1] = Antioxidant activity assessed as DPPH radical scavenging activity at 100 uM incubated for 30 mins in dark by absorbance based analysis relative to control; format: functional
In short: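 The compound in DMSO was mixed with DPPH in EtOH (final 100 μM). It was incubated 30 min at 37 °C with stirring in the dark, and absorbance was read at 515 nm. Scavenging % = (C − E) × 100/C against the DPPH control.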

Brain [2] = test: Antioxidant activity in Wistar rat brain homogenate assessed as inhibition of FeSO4-induced lipid peroxidation by measuring TBARS scavenging activity at 100 uM preincubated with compound for 30 mins followed by FeSO4 addition and measured after 1 hrs by absorbance based microplate reader relative to control; format: functional, tissue-based; design: scale not given: the % may be the effect or the level left; conditions: time 90.0 min
In short: (§1)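 Whole brains of adult male Wistar rats (200–250 g) were homogenized 1/10 in PBS pH 7.4 and spun at 800 rcf. The supernatant was adjusted to 2.666 mg protein/mL and preincubated with EDTA and compound in DMSO for 30 min at 37 °C. FeSO₄ (final 10 μM) was added for 1 h at 37 °C. TBA/TCA reagent was added, then heating at 80 °C, and A540 was read against a TMP standard curve. Inhibition % was calculated versus the DMSO control; α-tocopherol served as the standard. IC₅₀ came from linear regression, mean ± SEM of three experiments.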

Alpha-glucosidase = Alpha-glucosidase (Saccharomyces cerevisiae S288c, UniProt P53341+P38158+P07265); test: Inhibition of Saccharomyces cerevisiae alpha-glucosidase using p-nitrophenyl-alpha-D-glucopyranoside as substrate pre-incubated for 10 mins followed by substrate addition and measured after 15 mins by absorbance based analysis; format: protein assay
Brain [3] = test: Antioxidant activity in Wistar rat brain homogenate assessed as inhibition of FeSO4-induced lipid peroxidation preincubated with compound for 30 mins followed by FeSO4 addition and measured after 1 hrs by TBARS assay; format: functional, tissue-based; in short: as §1
Mus musculus [4] = test: Anti-hyperglycemic activity in CDI mouse assessed as decrease in blood glucose level at 50 mg/kg preadministered with compound for 30 mins followed by sucrose administration and measured after 30 mins by oral sucrose tolerance test relative to control; format: functional
In short: (§2)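 Sucrose 3 g kg⁻¹ given orally 30 min later. Caudal vein blood glucose measured by glucometer at 0, 0.5, 1, 1.5, 2 and 3 h; % variation of glycemia calculated relative to the 0 h level.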

Mus musculus [5] = test: Anti-hyperglycemic activity in CDI mouse assessed as blood glucose concentration at 50 mg/kg preadministered with compound for 30 mins followed by sucrose administration and measured after 3 hrs by oral sucrose tolerance test relative to control; format: functional; conditions: time 3.5 hrs; in short: as §2
Mus musculus [6] = test: Anti-hyperglycemic activity in CDI mouse assessed as reduction in blood glucose level at 100 mg/kg preadministered with compound for 30 mins followed by sucrose administration and measured upto 3 hrs by oral sucrose tolerance test relative to control; format: functional; design: scale not given: the % may be the effect or the level left; conditions: time < 3.5 hrs; in short: as §2
[7] = molecular target: T1, Alpha-glucosidase (Saccharomyces cerevisiae S288c) (UniProt P53341+P38158+P07265); test: Mixed type inhibition of Saccharomyces cerevisiae alpha-glucosidase using p-nitrophenyl-alpha-D-glucopyranoside as substrate at 0.5 to 1 times of IC50 pre-incubated for 10 mins followed by substrate addition and measured after 15 mins by Lineweaver-Burk plot analysis; format: protein assay; conditions: time 25.0 min
In short: (§3)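 The same α-glucosidase protocol was used, with enzyme and inhibitor preincubated 10 min. Reactions were started with PNPG varied from 1 to 23.1 mM at 37 °C, quenched with […] and read at 405 nm. […] Mode was assigned from Lineweaver–Burk plots.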

Mus musculus [8] = test: Anti-hyperglycemic activity in CDI mouse assessed as reduction in blood glucose level preadministered with compound for 30 mins followed by sucrose administration and measured upto 3 hrs by oral sucrose tolerance test; format: functional, organism-based; conditions: dose 50-100 mg/kg, time <= 3.5 hrs; in short: as §2
[9] = Toxicity in CDI mouse; conditions: in vivo
COS-7 = test: Cytotoxicity against African green monkey COS-7 cells at 50 uM; format: toxicity, cell-based; conditions: chlorocebus aethiops, cos-7, 50 µM
Mus musculus [10] = test: Anti-hyperglycemic activity in CDI mouse assessed as reduction in blood glucose level at 50 mg/kg measured for 7 hrs by oral glucose tolerance test; format: functional, organism-based
Mus musculus [11] = test: Anti-hyperglycemic activity in CDI mouse assessed as reduction in glucose AUC at 50 mg/kg measured for 7 hrs by oral glucose tolerance test; format: functional, organism-based
[12] = molecular target: T1, Alpha-glucosidase (Saccharomyces cerevisiae S288c); test: Non-competitive inhibition of Saccharomyces cerevisiae alpha-glucosidase using p-nitrophenyl-alpha-D-glucopyranoside as substrate at 1 to 2 times of IC50 pre-incubated for 10 mins followed by substrate addition and measured after 15 mins by Lineweaver-Burk plot analysis; format: protein assay; conditions: time 25.0 min; in short: as §3
[13] = Antioxidant activity assessed as hydroxyl radical scavenging activity by measuring fluorescence intensity at 3 uM by Electron Paramagnetic Resonance based spectrophotometric analysis (reference value: 610 a.u.); format: functional
In short: (§4)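 Hydroxyl radicals generated by Fenton reaction: FeSO₄·7H₂O 20 μM (in acid water, pH 2.5) plus H₂O₂ 200 μM, with DMPO 6000 μM spin trap in PBS pH 7.4. Compound added in acetone at final 106, 60, 10.66 or 3.3 μM. The DMPO–OH quartet was recorded by EPR as the first derivative in a quartz flat cell, at 9.44 GHz, 8 mW microwave power, 0.1 mT modulation width. Intensity was taken as peak height of the second signal.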

[14] = Antioxidant activity assessed as hydroxyl radical scavenging activity by measuring fluorescence intensity at 10 uM by Electron Paramagnetic Resonance based spectrophotometric analysis (reference value: 610 a.u.); format: functional; in short: as §4
[15] = Antioxidant activity assessed as hydroxyl radical scavenging activity by measuring fluorescence intensity at 60 uM by Electron Paramagnetic Resonance based spectrophotometric analysis (reference value: 610 a.u.); format: functional; in short: as §4
[16] = Antioxidant activity assessed as hydroxyl radical scavenging activity by measuring fluorescence intensity at 106 uM by Electron Paramagnetic Resonance based spectrophotometric analysis (reference value: 610 a.u.); format: functional; in short: as §4
[17] = Antioxidant activity assessed as hydroxyl radical scavenging activity by Electron Paramagnetic Resonance based spectrophotometric analysis; format: functional; conditions: dose 3-106 µM
In short: (§5)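 Hydroxyl radicals came from a Fenton reaction: FeSO₄·7H₂O 20 μM (acid water, pH 2.5) plus H₂O₂ 200 μM, with DMPO 6000 μM spin trap in PBS pH 7.4. The compound in acetone was tested at final 106, 60, 10.66 and 3.3 μM. The DMPO–OH quartet was recorded by EPR (9.44 GHz, 8 mW, 0.1 mT modulation, 120 s sweep), and intensity was taken from the second-peak height.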

[18] = Antioxidant activity assessed as reduction in hydroxyl concentration at 10 uM by Electron Paramagnetic Resonance based spectrophotometric analysis relative to control; format: functional; design: scale not given: the % may be the effect or the level left; in short: as §5
[19] = Antioxidant activity assessed as inhibition of hydroxyl radical at 106 uM by Electron Paramagnetic Resonance based spectrophotometric analysis relative to control; format: functional; in short: as §5
[20] = molecular target: T1, Alpha-glucosidase (Saccharomyces cerevisiae S288c); test: Mixed type inhibition of Saccharomyces cerevisiae alpha-glucosidase using p-nitrophenyl-alpha-D-glucopyranoside as substrate at 1 to 2 times of IC50 pre-incubated for 10 mins followed by substrate addition and measured after 15 mins by Lineweaver-Burk plot analysis; format: protein assay; conditions: time 25.0 min; in short: as §3
[21] = Rattus norvegicus, Wistar, Brain

Compound | Activity [1] [%] | Activity (Brain [2]) [%] | IC50 (Alpha-glucosidase) [µM] | IC50 (Brain [3]; [21]) [µM] | further results
COc1cc(/C=C2/C(=O)N(Cc3ccccc3)C(C(=O)NC3CCCCC3)c3ccccc32)ccc1O (stereo not given) | 77.1 | 93.1 | 50.1 | – | –
COc1cc(/C=C2/C(=O)N(c3ccc(O)cc3)C(C(=O)NC3CCCCC3)c3ccccc32)cc(OC)c1O (stereo not given) | 33.1 | 98 | > 100 | 9.8 | –
COc1cc(/C=C2/C(=O)N(Cc3ccccc3)C(C(=O)NC3CCCCC3)c3ccccc32)cc(OC)c1O (stereo not given) | 36.2 | 96.8 | 61.3 | 2.2 | –
O=c1c(O)c(-c2ccc(O)c(O)c2)oc2cc(O)cc(O)c12 | 97.9 | 95.7 | – | – | –
VITAMIN E [listing 1 of 2 here] | 87.4 | 79.1 | – | – | –
COc1cc(/C=C2/C(=O)N(c3ccccc3)C(C(=O)NC3CCCCC3)c3ccccc32)cc(OC)c1O (stereo not given) | 40.6 | 97.8 | 60.1 | 4.8 | –
COc1cc(/C=C2/C(=O)N(c3ccc(C(C)C)cc3)C(C(=O)NC(C)(C)C)c3ccccc32)cc(OC)c1O (stereo not given) | 37.6 | 96.8 | > 100 | 2.4 | –
COc1cc(/C=C2/C(=O)N(c3ccc(C)cc3)C(C(=O)NC3CCCCC3)c3ccccc32)ccc1O (stereo not given) | 72.7 | 70.7 | 30.2 | – | Activity (Mus musculus [4]; time 60.0 min): Active; Activity (Mus musculus [5]): 20%; Activity (Mus musculus [6]): 41%; inhibition [7]: Active; Activity (Mus musculus [8]): Dose-Dependent Effect; Activity [9]: Non-Toxic; Activity (COS-7): Non-Toxic; Activity (Mus musculus [10]): inactive; Activity (Mus musculus [11]): inactive
COc1cc(/C=C2/C(=O)N(c3ccc(C(C)C)cc3)C(C(=O)NC(C)(C)C)c3ccccc32)ccc1O (stereo not given) | 67.3 | 92.4 | 68 | – | –
COc1cc(/C=C2/C(=O)N(c3ccc(F)cc3)C(C(=O)NC3CCCCC3)c3ccccc32)ccc1O (stereo not given) | 67.3 | 90.5 | 52.5 | – | –
COc1cc(/C=C2/C(=O)N(c3ccccc3)C(C(=O)NC3CCCCC3)c3ccccc32)ccc1O (stereo not given) | 66.8 | 95.5 | 50.5 | 19.2 | –
COc1cc(/C=C2/C(=O)N(c3ccc(C(F)(F)F)cc3)C(C(=O)NC3CCCCC3)c3ccccc32)ccc1O (stereo not given) | 65.9 | 64.3 | 13.7 | – | inhibition [12]: Active; Activity (Mus musculus [4]; time 60 min, 1 h): 26%; Activity [9]: Non-Toxic; Activity (COS-7): Non-Toxic; Activity (Mus musculus [10]): inactive; Activity (Mus musculus [11]): inactive
COc1cc(/C=C2/C(=O)N(c3ccc(C(C)C)cc3)C(C(=O)NC3CCCCC3)c3ccccc32)cc(OC)c1O (stereo not given) | 35.4 | 97.7 | 33.1 | 1.4 | Flu intensity [13]: 464 a.u.; Flu intensity [14]: 412 a.u.; Flu intensity [15]: 256 a.u.; Flu intensity [16]: 150 a.u.; Activity [17]: Dose-Dependent Effect; Activity [18]: 25%; inhibition [19]: 76%; Activity (Mus musculus [4]; time 60.0 min): Active; Activity (Mus musculus [5]): 29%; Activity (Mus musculus [6]): 54%; Activity (Mus musculus [8]): Dose-Dependent Effect
COc1ccc2c(c1)/C(=C\c1ccc(O)c(OC)c1)C(=O)N(c1ccc(C(C)C)cc1)C2C(=O)NC(C)(C)C (stereo not given) | 69.2 | 95.4 | 31.5 | 11.3 | –
CC(C)c1ccc(N2C(=O)/C(=C/c3ccccc3)c3ccccc3C2C(=O)NC(C)(C)C)cc1 (stereo not given) | 0 | 6.1 | 50.6 | – | –
COc1cc(/C=C2/C(=O)N(c3ccc(F)cc3)C(C(=O)NC3CCCCC3)c3ccccc32)cc(OC)c1O (stereo not given) | 36.1 | 96.8 | 57.2 | 2.9 | –
COc1cc(/C=C2/C(=O)N(c3ccc(C(C)C)cc3)C(C(=O)NC3CCCCC3)c3ccccc32)ccc1O (stereo not given) | 68 | 95.7 | 14.8 | 17.2 | inhibition [20]: Active; Activity (Mus musculus [4]; time 60 min, 1 h): 17%
COc1cc(/C=C2/C(=O)N(c3ccc(O)cc3)C(C(=O)NC3CCCCC3)c3ccccc32)ccc1O (stereo not given) | 72.2 | 96.4 | 92.8 | 22.7 | –
VITAMIN E [listing 2 of 2 here] | – | – | – | – | IC50 (Brain [3]): 6.8 µM
COc1cc(/C=C2/C(=O)N(c3ccc(C)cc3)C(C(=O)NC3CCCCC3)c3ccccc32)cc(OC)c1O (stereo not given) | 37.5 | 96.5 | 44.4 | 3.5 | –
COc1cc(/C=C2/C(=O)N(c3ccc(C(F)(F)F)cc3)C(C(=O)NC3CCCCC3)c3ccccc32)cc(OC)c1O (stereo not given) | 89.9 | 99.4 | > 100 | 1.6 | Activity (Mus musculus [4]; time 60.0 min): Active
